In ChEMBL document CHEMBL5143761, “Aroylhydrazone Glycoconjugate Prochelators Exploit Glucose Transporter 1 (GLUT1) to Target Iron in Cancer Cells” (ACS Med Chem Lett, 2022):
Active and inactive are the calls of the source. No cut-off for these calls is given here.

Tests used:
A2780 [1] = assay: Induction of apoptosis in human A2780 cells assessed as late apoptosis level at 20 uM incubated for 48 hrs by PI and FITC-Annexin V staining based flow cytometry; type: functional
Summary of the method: (§1)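 A2780 cells exposed to compound (20 μM) for 48 h. Cells then stained with FITC-Annexin V and propidium iodide and analysed by flow cytometry for early and late apoptotic fractions. Triplicate, mean ± standard deviation.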

A2780 [2] = assay: Induction of apoptosis in human A2780 cells assessed as early apoptosis level at 20 uM incubated for 48 hrs by PI and FITC-Annexin V staining based flow cytometry; type: functional; summary of the method: as §1
[3] = Antiproliferative activity against human MRC5 cells incubated for 72 hrs by MTT assay; type: toxicity, cell-based
Summary of the method: (§2)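 MTT assay after 72 h continuous exposure in MDA-MB-231 breast and A2780 ovarian cancer cells and MRC-5 normal lung fibroblasts. IC50 taken from the resulting dose–response.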

A2780 [4] = assay: Antiproliferative activity against human A2780 cells incubated for 72 hrs in presence of 12.5 uM GLUT1 inhibitor phloretin by MTT assay; type: functional, cell-based
Summary of the method: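 A2780 cells given test compound together with the GLUT1 inhibitor phloretin (12.5 μM) for 72 h. Read-out by MTT, giving IC50. Triplicate runs, reported as mean ± standard deviation.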

MDA-MB-231 [5] = assay: Antiproliferative activity against human MDA-MB-231 cells incubated for 72 hrs by MTT assay; type: functional, cell-based; details: MDA-MB-231, 72 h; summary of the method: as §2
[6] = Induction of intracellular iron sequestration in human A2780 cells at 20 uM by calcein based fluorescence assay
MDA-MB-231 [7] = assay: Antiproliferative activity against human MDA-MB-231 cells ectopically overexpressing GLUT1 incubated for 72 hrs by MTT assay relative to normal cells; type: functional, cell-based
Summary of the method: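 MDA-MB-231 derivative line transduced to overexpress GLUT1 is compared with an isogenic control line transduced with the same vector expressing Turbo-635 fluorescent protein. GLUT1 levels were checked by Western blot. IC50 from MTT after 72 h. Triplicate, mean ± standard deviation.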

A2780 [8] = assay: Antiproliferative activity against human A2780 cells incubated for 72 hrs by MTT assay; type: functional, cell-based; details: A2780, 72 h; summary of the method: as §2
[9] = (§3) Inhibition of cellular uptake of fluorescent glucose 2-NBDG in human A2780 cells at 50 uM incubated for 20 mins by flow cytometry; type: functional; set-up: scale not given: the % may be the effect or the level left
Summary of the method: (§4)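 A2780 cells held 12 h in glucose-free medium. They were then coincubated for 20 min with compound (50 μM) and 2-NBDG (100 μM) in growth medium with 1 g/L D-glucose. 2-NBDG uptake was read as flow-cytometric fluorescence, with phloretin (50 μM) as positive control. Triplicate, mean ± standard deviation.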

[10] = Ratio of IC50 for antiproliferative activity against human A2780 cells incubated for 72 hrs in presence of 12.5 uM GLUT1 inhibitor phloretin by MTT assay to IC50 antiproliferative activity against human A2780 cells incubated for 72 hrs in absence of 12.5 uM GLUT1 inhibitor phloretin by MTT assay; type: functional
Summary of the method: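 A2780 ovarian cancer cells were treated for 72 h with compound, either alone or coincubated with the GLUT1 inhibitor phloretin at 12.5 μM. Viability was read by MTT assay. IC50 values were determined in triplicate under each condition and reported as averages ± standard deviation. The value is the IC50 with phloretin relative to the IC50 without it.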

A2780 [11] = assay: as §3; type: functional; summary of the method: as §4

SMILES: OC[C@H]1OC(O)C[C@@H](O)[C@@H]1O (stereo partly drawn)
- Activity (A2780 [1]): 3.4%
- Activity (A2780 [2]): 3.6%

SMILES: O=C(N/N=C/c1ccccc1O)c1ccncc1 [SALINAZID]
- Activity (A2780 [1]): 38%
- Activity (A2780 [2]): 7.8%

SMILES: COC(=O)CCSSc1ccccc1/C=N/NC(=O)c1ccccc1
- IC50 at 72 h [3]: 12 µM
- inhibition (A2780 [4]): Active
- IC50 (MDA-MB-231 [5]): 12 µM
- Activity [6]: 20%
- Activity (MDA-MB-231 [7]): Active
- IC50 (A2780 [8]): 2.1 µM
- Activity (A2780 [2]): 5%

SMILES: O=C(CCSSc1ccccc1/C=N/NC(=O)c1ccccc1)OC[C@H]1OC(O)C[C@@H](O)[C@@H]1O (stereo partly drawn)
- IC50 at 72 h [3]: 29 µM
- Activity [9]: >20%
- IC50 (MDA-MB-231 [5]): 22 µM
- Activity (A2780 [1]): 20%
- Ratio IC50 [10]: >5
- Activity [6]: 20%
- Activity (MDA-MB-231 [7]): Active
- IC50 (A2780 [8]): 2.5 µM
- Activity (A2780 [2]): 5%

SMILES: O=C(CCSSc1ccccc1/C=N/NC(=O)c1ccccc1)N[C@H]1C(O)O[C@H](CO)[C@@H](O)[C@@H]1O (stereo partly drawn)
- IC50 at 72 h [3]: 33 µM
- Activity [9]: >20%
- IC50 (MDA-MB-231 [5]): 17 µM
- Activity [6]: 20%
- Activity (MDA-MB-231 [7]): Active
- IC50 (A2780 [8]): 5.3 µM
- Activity (A2780 [2]): 5%

SMILES: CC(=O)N(O)CCCCCNC(=O)CCC(=O)N(O)CCCCCNC(=O)CCC(=O)N(O)CCCCCN [DEFEROXAMINE]
- IC50 at 72 h [3]: 9 µM
- IC50 (MDA-MB-231 [5]): 6.1 µM
- IC50 (A2780 [8]): 3.5 µM

SMILES: O=C(CCSSc1ccccc1/C=N/NC(=O)c1ccccc1)OC[C@H]1OC(O)[C@H](O)[C@@H](O)[C@@H]1O (stereo partly drawn)
- IC50 at 72 h [3]: 26 µM
- Activity [9]: >20%
- IC50 (MDA-MB-231 [5]): 17 µM
- Activity [6]: 20%
- Activity (MDA-MB-231 [7]): Active
- IC50 (A2780 [8]): 5.2 µM
- Activity (A2780 [2]): 5%

SMILES: O=C(CCc1ccc(O)cc1)c1c(O)cc(O)cc1O
- inhibition (A2780 [11]): Active
